What was measured:
murine cathepsin L = settings: cited from earlier work
cathepsin L [1] = target: T1, cathepsin L (Homo sapiens, UniProt P07711); assay: Reversibility: preincubation-dilution experiment; format: biochemical; settings: preincubation-dilution and activity-probe experiments
Outline: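 Preincubation-dilution test: cathepsin L at 100-fold final assay concentration was incubated 30 min with a concentrated test compound in 2 µL. The mix was then diluted 100-fold into assay buffer containing 10 µM Z-FR-AMC, 200 µL final. AMC release was monitored continuously in kinetic mode for 2 h. Activity was compared against a vehicle control.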

cathepsin L [2] = target: T1, cathepsin L; assay: Active-site directed probe; format: binding; settings: 30 min preincubation; enzyme 100 nM
Outline: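 Test compound in a 6-point, 3-fold serial dilution (10% DMSO) was preincubated 30 min at room temperature with recombinant human cathepsin L in 100 mM sodium acetate, 1.0 mM EDTA, 4 mM DTT, pH 5.5. CLIK-148 and DMSO served as controls. Biotinylated epoxide probe DCG-04 (10 µM stock) was added for 30 min at room temperature. Samples were denatured at 70 °C for 5 min, run on 12% Bis-Tris SDS-PAGE and blotted to nitrocellulose. Detection used avidin/biotinylated HRP with chemiluminescence.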

human cathepsin H = human cathepsin H (Homo sapiens, UniProt P09668); assay: Selectivity: cathepsin H inhibition; format: biochemical; settings: at the highest assay concentrations
Sequence of human cathepsin H (P09668 116-335 limits assumed, other chains not shown): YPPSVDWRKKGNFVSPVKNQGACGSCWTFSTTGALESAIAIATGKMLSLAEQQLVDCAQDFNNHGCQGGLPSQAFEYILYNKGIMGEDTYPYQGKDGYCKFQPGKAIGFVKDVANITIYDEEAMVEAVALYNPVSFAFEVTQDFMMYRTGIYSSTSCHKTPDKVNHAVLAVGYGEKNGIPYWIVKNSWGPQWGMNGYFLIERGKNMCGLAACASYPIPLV
Outline: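 Human cathepsin H (50 ng/mL) in 50 mM potassium phosphate, 3 mM cysteine, 1 mM EDTA, pH 6.4, with 200 µM Arg-AMC substrate. Dose-response ran with 0 min and 30 min enzyme–inhibitor preincubation, otherwise as for the cathepsin L assay, in technical triplicate.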

[3] = system: Plasmodium falciparum falcipain proteases; settings: cited from earlier work
cathepsin L [4] = target: T1, cathepsin L; assay: Cathepsin L inhibition assay; format: biochemical; settings: for Selectivity Index: IC50 of assayed protease / IC50 cathepsin L
Outline: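 Recombinant human cathepsin L (3.0 ng/mL) with 20 µM Z-Phe-Arg-AMC in 50 mM sodium acetate, 100 mM NaCl, 1.0 mM EDTA, 4 mM DTT, pH 5.5, at 25 °C. Fluorescence read at 365/450 nm. Dose-response was […], 3-fold, 333–0.46 nM, in triplicate, with immediate mixing or 30 min enzyme–inhibitor preincubation. Data were scaled to E-64-c/DMSO controls and fitted to a four-parameter logistic model for IC50. Selectivity index = IC50 of the assayed protease / IC50 of cathepsin L for each condition.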

T1 sequence (P07711 114-333): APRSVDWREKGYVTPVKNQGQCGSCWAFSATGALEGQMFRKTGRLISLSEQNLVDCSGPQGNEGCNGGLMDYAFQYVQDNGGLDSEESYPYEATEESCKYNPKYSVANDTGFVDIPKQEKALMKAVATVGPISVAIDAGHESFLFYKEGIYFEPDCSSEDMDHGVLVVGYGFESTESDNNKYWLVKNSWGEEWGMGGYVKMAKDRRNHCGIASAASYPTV

In the case of `CC[C@H](C)[C@@H](C(=O)O[C@@H](CC(C)C)C(=O)N[C@@H](CC(C)C)C(=O)N[C@@H](C)/C=C/C(=O)N1C(=O)C=C(OC)[C@@H]1C)N(C)C` [compound 1, gallinamide A], the “inhibition of murine cathepsin L (in words)” value (murine cathepsin L) is given as “moderate inhibition”, the mode of inhibition (cathepsin L [1]) is given as “irreversible” and the “concentration giving complete loss of DCG-04 probe labeling” value (cathepsin L [2]) is given as 333 nM. The “concentration giving decreased DCG-04 probe labeling” value (cathepsin L [2]) was 111 nM, the “activity against cathepsin H (in words)” value (human cathepsin H) was “inactive” and the “mode of inhibition of falcipain proteases” value ([3]; based on kinetic model fitting) was “covalent, irreversible inhibitor”. The “inhibition of P. falciparum falcipain proteases (in words)” value [3] was “potent inhibition”, the “Selectivity Index” value (cathepsin L [4]; 0 min) was 1 and the “Selectivity Index” value (cathepsin L [4]; 30 min) was 1. The inhibition at 3 µg/mL (cathepsin L [4]; read-out: inhibition of cathepsin L) was 97 to 99%.

From article PMC3932306 (Journal of natural products, 2013)
